# Data published in ChEMBL document CHEMBL5058577, “EUbOPEN Chemogenomics Library 2 (Multiplex)” (2022).
# Test system: HEK-293T
# Assay: Multiplex assay against HEK293T
# Type: toxicity, cell-based
# Settings: human
# Procedure, shortened: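 Live cells were stained at seeding with Hoechst33342, BioTracker Green Microtubule Cytoskeleton Dye, MitoTracker Red and Annexin V Alexa Fluor 680. Following compound addition, they were imaged on a CQ1 microscope at 37°C and 5% CO2 and gated by CellPathfinder machine learning into Hoechst high-intensity objects or normal cells, with normal cells split into healthy, pyknosed or fragmented nuclei and pyknosed cells into mitotic or apoptotic. Tubulin, mitochondrial-mass and membrane-permeability phenotypes are per cents of healthy-nucleus cells.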
# [1] = 12 h, 1 µM, compound concentration 1 uM, replicate 1
# [2] = 12 h, 1 µM, compound concentration 1 uM, replicate 2
# [3] = 12 h, 10 µM, compound concentration 10 uM, replicate 1
# [4] = 12 h, 10 µM, compound concentration 10 uM, replicate 2
# [5] = 24 h, 1 µM, compound concentration 1 uM, replicate 1
# [6] = 24 h, 1 µM, compound concentration 1 uM, replicate 2
# [7] = 24 h, 10 µM, compound concentration 10 uM, replicate 1
# [8] = 24 h, 10 µM, compound concentration 10 uM, replicate 2
# [9] = 48 h, 1 µM, compound concentration 1 uM, replicate 1
# [10] = 48 h, 1 µM, compound concentration 1 uM, replicate 2
# [11] = 48 h, 10 µM, compound concentration 10 uM, replicate 1
# [12] = 48 h, 10 µM, compound concentration 10 uM, replicate 2
smiles,measurement,setting,value
COc1cc(NC(=O)CCN2CCC(OC(=O)Nc3ccccc3-c3ccccc3)CC2)c(Cl)cc1CNC[C@H](O)c1ccc(O)c2[nH]c(=O)ccc12 [BATEFENTEROL],Population Apoptotic (%),[1],42%
same,Population Fragmented Nuclei (%),[1],4%
same,Population Healthy Nuclei (%),[1],81%
same,Population Hoechst High Intensity Objects (%),[1],7%
same,Population Membrane Permeable-Phenotype (%),[1],0%
same,Population Mitochondria Different-Phenotype (%),[1],65%
same,Population Mitotic Cells (%),[1],57%
same,Population Normal (%),[1],92%
same,Population Pyknosed Nuclei (%),[1],14%
same,Population Tubulin-Different-Phenotype (%),[1],44%
same,Total Cell Count,[1],420
same,Population Apoptotic (%),[2],47%
same,Population Fragmented Nuclei (%),[2],3%
same,Population Healthy Nuclei (%),[2],78%
same,Population Hoechst High Intensity Objects (%),[2],8%
same,Population Mitochondria Different-Phenotype (%),[2],84%
same,Population Mitotic Cells (%),[2],52%
same,Population Normal (%),[2],91%
same,Population Pyknosed Nuclei (%),[2],17%
same,Population Tubulin-Different-Phenotype (%),[2],41%
same,Total Cell Count,[2],285
same,Population Apoptotic (%),[3],100%
same,Population Fragmented Nuclei (%),[3],90%
same,Population Healthy Nuclei (%),[3],0%
same,Population Hoechst High Intensity Objects (%),[3],31%
same,Population Membrane Permeable-Phenotype (%),[3],0%
same,Population Mitochondria Different-Phenotype (%),[3],0%
same,Population Mitotic Cells (%),[3],0%
same,Population Normal (%),[3],68%
same,Population Pyknosed Nuclei (%),[3],9%
same,Population Tubulin-Different-Phenotype (%),[3],0%
same,Total Cell Count,[3],16
same,Population Apoptotic (%),[4],52%
same,Population Fragmented Nuclei (%),[4],5%
same,Population Healthy Nuclei (%),[4],72%
same,Population Hoechst High Intensity Objects (%),[4],11%
same,Population Membrane Permeable-Phenotype (%),[4],1%
same,Population Mitochondria Different-Phenotype (%),[4],87%
same,Population Mitotic Cells (%),[4],47%
same,Population Normal (%),[4],88%
same,Population Pyknosed Nuclei (%),[4],22%
same,Population Tubulin-Different-Phenotype (%),[4],67%
same,Total Cell Count,[4],303
same,Population Apoptotic (%),[5],44%
same,Population Fragmented Nuclei (%),[5],9%
same,Population Healthy Nuclei (%),[5],77%
same,Population Hoechst High Intensity Objects (%),[5],5%
same,Population Membrane Permeable-Phenotype (%),[5],0%
same,Population Mitochondria Different-Phenotype (%),[5],59%
same,Population Mitotic Cells (%),[5],55%
same,Population Normal (%),[5],94%
same,Population Pyknosed Nuclei (%),[5],12%
same,Population Tubulin-Different-Phenotype (%),[5],35%
same,Total Cell Count,[5],527
same,Population Apoptotic (%),[6],41%
same,Population Fragmented Nuclei (%),[6],7%
same,Population Healthy Nuclei (%),[6],82%
same,Population Hoechst High Intensity Objects (%),[6],8%
same,Population Mitochondria Different-Phenotype (%),[6],65%
same,Population Mitotic Cells (%),[6],58%
same,Population Normal (%),[6],91%
same,Population Pyknosed Nuclei (%),[6],9%
same,Population Tubulin-Different-Phenotype (%),[6],27%
same,Total Cell Count,[6],403
same,Population Apoptotic (%),[7],0%
same,Population Fragmented Nuclei (%),[7],87%
same,Population Healthy Nuclei (%),[7],12%
same,Population Hoechst High Intensity Objects (%),[7],33%
same,Population Membrane Permeable-Phenotype (%),[7],0%
same,Population Mitochondria Different-Phenotype (%),[7],100%
same,Population Mitotic Cells (%),[7],0%
same,Population Normal (%),[7],66%
same,Population Pyknosed Nuclei (%),[7],0%
same,Population Tubulin-Different-Phenotype (%),[7],100%
same,Total Cell Count,[7],12
same,Population Apoptotic (%),[8],56%
same,Population Fragmented Nuclei (%),[8],6%
same,Population Healthy Nuclei (%),[8],73%
same,Population Hoechst High Intensity Objects (%),[8],7%
same,Population Mitochondria Different-Phenotype (%),[8],89%
same,Population Mitotic Cells (%),[8],43%
same,Population Normal (%),[8],93%
same,Population Pyknosed Nuclei (%),[8],19%
same,Population Tubulin-Different-Phenotype (%),[8],78%
same,Total Cell Count,[8],357
same,Population Apoptotic (%),[9],35%
same,Population Fragmented Nuclei (%),[9],15%
same,Population Healthy Nuclei (%),[9],75%
same,Population Hoechst High Intensity Objects (%),[9],3%
same,Population Membrane Permeable-Phenotype (%),[9],0%
same,Population Mitochondria Different-Phenotype (%),[9],36%
same,Population Mitotic Cells (%),[9],65%
same,Population Normal (%),[9],96%
same,Population Pyknosed Nuclei (%),[9],8%
same,Population Tubulin-Different-Phenotype (%),[9],17%
same,Total Cell Count,[9],744
same,Population Apoptotic (%),[10],51%
same,Population Fragmented Nuclei (%),[10],13%
same,Population Healthy Nuclei (%),[10],79%
same,Population Mitochondria Different-Phenotype (%),[10],42%
same,Population Mitotic Cells (%),[10],48%
same,Population Pyknosed Nuclei (%),[10],6%
same,Total Cell Count,[10],547
same,Population Apoptotic (%),[11],100%
same,Population Fragmented Nuclei (%),[11],58%
same,Population Healthy Nuclei (%),[11],25%
same,Population Hoechst High Intensity Objects (%),[11],7%
same,Population Membrane Permeable-Phenotype (%),[11],0%
same,Population Mitochondria Different-Phenotype (%),[11],66%
same,Population Mitotic Cells (%),[11],0%
same,Population Normal (%),[11],92%
same,Population Pyknosed Nuclei (%),[11],16%
same,Population Tubulin-Different-Phenotype (%),[11],66%
same,Total Cell Count,[11],13
same,Population Apoptotic (%),[12],57%
same,Population Fragmented Nuclei (%),[12],11%
same,Population Healthy Nuclei (%),[12],76%
same,Population Mitochondria Different-Phenotype (%),[12],76%
same,Population Mitotic Cells (%),[12],42%
same,Population Pyknosed Nuclei (%),[12],11%
same,Population Tubulin-Different-Phenotype (%),[12],74%
same,Total Cell Count,[12],427
CCNC1(C(N)=O)CCN(c2ncnc3c2nc(-c2ccccc2Cl)n3-c2ccc(Cl)cc2)CC1 [OTENABANT],Population Apoptotic (%),[1],51%
same,Population Fragmented Nuclei (%),[1],8%
same,Population Healthy Nuclei (%),[1],80%
same,Population Hoechst High Intensity Objects (%),[1],10%
same,Population Membrane Permeable-Phenotype (%),[1],0%
same,Population Mitochondria Different-Phenotype (%),[1],48%
same,Population Mitotic Cells (%),[1],48%
same,Population Normal (%),[1],89%
same,Population Pyknosed Nuclei (%),[1],10%
same,Population Tubulin-Different-Phenotype (%),[1],52%
same,Total Cell Count,[1],401
same,Population Apoptotic (%),[2],58%
same,Population Healthy Nuclei (%),[2],76%
same,Population Hoechst High Intensity Objects (%),[2],6%
same,Population Mitochondria Different-Phenotype (%),[2],66%
same,Population Mitotic Cells (%),[2],41%
same,Population Normal (%),[2],93%
same,Population Pyknosed Nuclei (%),[2],15%
same,Population Tubulin-Different-Phenotype (%),[2],44%
same,Total Cell Count,[2],333
same,Population Apoptotic (%),[3],46%
same,Population Fragmented Nuclei (%),[3],3%
same,Population Healthy Nuclei (%),[3],74%
same,Population Hoechst High Intensity Objects (%),[3],16%
same,Population Membrane Permeable-Phenotype (%),[3],0%
same,Population Mitochondria Different-Phenotype (%),[3],82%
same,Population Mitotic Cells (%),[3],53%
same,Population Normal (%),[3],83%
same,Population Pyknosed Nuclei (%),[3],22%
same,Population Tubulin-Different-Phenotype (%),[3],50%
same,Total Cell Count,[3],381
same,Population Apoptotic (%),[4],63%
same,Population Fragmented Nuclei (%),[4],4%
same,Population Healthy Nuclei (%),[4],67%
same,Population Hoechst High Intensity Objects (%),[4],9%
same,Population Mitochondria Different-Phenotype (%),[4],96%
same,Population Mitotic Cells (%),[4],36%
same,Population Normal (%),[4],90%
same,Population Pyknosed Nuclei (%),[4],27%
same,Population Tubulin-Different-Phenotype (%),[4],43%
same,Total Cell Count,[4],251
same,Population Apoptotic (%),[5],49%
same,Population Fragmented Nuclei (%),[5],8%
same,Population Healthy Nuclei (%),[5],80%
same,Population Hoechst High Intensity Objects (%),[5],5%
same,Population Membrane Permeable-Phenotype (%),[5],0%
same,Population Mitochondria Different-Phenotype (%),[5],43%
same,Population Mitotic Cells (%),[5],50%
same,Population Normal (%),[5],94%
same,Population Pyknosed Nuclei (%),[5],11%
same,Population Tubulin-Different-Phenotype (%),[5],44%
same,Total Cell Count,[5],474
same,Population Apoptotic (%),[6],40%
same,Population Fragmented Nuclei (%),[6],12%
same,Population Healthy Nuclei (%),[6],75%
same,Population Mitochondria Different-Phenotype (%),[6],47%
same,Population Mitotic Cells (%),[6],59%
same,Population Tubulin-Different-Phenotype (%),[6],41%
same,Total Cell Count,[6],442
same,Population Apoptotic (%),[7],40%
same,Population Fragmented Nuclei (%),[7],8%
same,Population Healthy Nuclei (%),[7],71%
same,Population Hoechst High Intensity Objects (%),[7],17%
same,Population Membrane Permeable-Phenotype (%),[7],1%
same,Population Mitochondria Different-Phenotype (%),[7],79%
same,Population Mitotic Cells (%),[7],59%
same,Population Normal (%),[7],82%
same,Population Pyknosed Nuclei (%),[7],19%
same,Population Tubulin-Different-Phenotype (%),[7],56%
same,Total Cell Count,[7],452
same,Population Apoptotic (%),[8],64%
same,Population Fragmented Nuclei (%),[8],6%
same,Population Healthy Nuclei (%),[8],77%
same,Population Hoechst High Intensity Objects (%),[8],13%
same,Population Membrane Permeable-Phenotype (%),[8],0%
same,Population Mitochondria Different-Phenotype (%),[8],95%
same,Population Mitotic Cells (%),[8],35%
same,Population Normal (%),[8],86%
same,Population Pyknosed Nuclei (%),[8],15%
same,Population Tubulin-Different-Phenotype (%),[8],53%
same,Total Cell Count,[8],283
same,Population Apoptotic (%),[9],34%
same,Population Fragmented Nuclei (%),[9],12%
same,Population Healthy Nuclei (%),[9],78%
same,Population Hoechst High Intensity Objects (%),[9],4%
same,Population Membrane Permeable-Phenotype (%),[9],1%
same,Population Mitochondria Different-Phenotype (%),[9],29%
same,Population Mitotic Cells (%),[9],65%
same,Population Normal (%),[9],95%
same,Population Pyknosed Nuclei (%),[9],9%
same,Population Tubulin-Different-Phenotype (%),[9],30%
same,Total Cell Count,[9],766
same,Population Apoptotic (%),[10],32%
same,Population Fragmented Nuclei (%),[10],8%
same,Population Healthy Nuclei (%),[10],82%
same,Population Membrane Permeable-Phenotype (%),[10],0%
same,Population Mitochondria Different-Phenotype (%),[10],30%
same,Population Mitotic Cells (%),[10],68%
same,Population Pyknosed Nuclei (%),[10],8%
same,Total Cell Count,[10],604
same,Population Apoptotic (%),[11],52%
same,Population Fragmented Nuclei (%),[11],13%
same,Population Healthy Nuclei (%),[11],71%
same,Population Hoechst High Intensity Objects (%),[11],16%
same,Population Membrane Permeable-Phenotype (%),[11],2%
same,Population Mitochondria Different-Phenotype (%),[11],78%
same,Population Mitotic Cells (%),[11],47%
same,Population Normal (%),[11],83%
same,Population Pyknosed Nuclei (%),[11],15%
same,Population Tubulin-Different-Phenotype (%),[11],66%
same,Total Cell Count,[11],560
same,Population Apoptotic (%),[12],70%
same,Population Fragmented Nuclei (%),[12],10%
same,Population Healthy Nuclei (%),[12],77%
same,Population Hoechst High Intensity Objects (%),[12],14%
same,Population Membrane Permeable-Phenotype (%),[12],0%
same,Population Mitochondria Different-Phenotype (%),[12],89%
same,Population Mitotic Cells (%),[12],29%
same,Population Normal (%),[12],85%
same,Population Pyknosed Nuclei (%),[12],12%
same,Population Tubulin-Different-Phenotype (%),[12],57%
same,Total Cell Count,[12],325
